Sampled rows, rich in hits. Any-hit rate of the full collection: about 4.2%.
KCC2 mod: modulates chloride dependent transport by human KCC2; 190,000 tested, 2.2% active; B-score of Tl+ flux slope (higher = more flux/activation; lower = inhibition) at 10 µM; KCC2 cells, thallium flux FluoZin-2 fluorescence; Q9H2X9;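 active = thallium flux slope and its plate-corrected score both differing from the plate sample mean at a set confidence after two filtering rounds, in either direction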;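 note: slope of fluorescence scaled to starting intensity during 10 to 20 s after thallium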
Target sequence (Q9H2X9 whole entry, looked up): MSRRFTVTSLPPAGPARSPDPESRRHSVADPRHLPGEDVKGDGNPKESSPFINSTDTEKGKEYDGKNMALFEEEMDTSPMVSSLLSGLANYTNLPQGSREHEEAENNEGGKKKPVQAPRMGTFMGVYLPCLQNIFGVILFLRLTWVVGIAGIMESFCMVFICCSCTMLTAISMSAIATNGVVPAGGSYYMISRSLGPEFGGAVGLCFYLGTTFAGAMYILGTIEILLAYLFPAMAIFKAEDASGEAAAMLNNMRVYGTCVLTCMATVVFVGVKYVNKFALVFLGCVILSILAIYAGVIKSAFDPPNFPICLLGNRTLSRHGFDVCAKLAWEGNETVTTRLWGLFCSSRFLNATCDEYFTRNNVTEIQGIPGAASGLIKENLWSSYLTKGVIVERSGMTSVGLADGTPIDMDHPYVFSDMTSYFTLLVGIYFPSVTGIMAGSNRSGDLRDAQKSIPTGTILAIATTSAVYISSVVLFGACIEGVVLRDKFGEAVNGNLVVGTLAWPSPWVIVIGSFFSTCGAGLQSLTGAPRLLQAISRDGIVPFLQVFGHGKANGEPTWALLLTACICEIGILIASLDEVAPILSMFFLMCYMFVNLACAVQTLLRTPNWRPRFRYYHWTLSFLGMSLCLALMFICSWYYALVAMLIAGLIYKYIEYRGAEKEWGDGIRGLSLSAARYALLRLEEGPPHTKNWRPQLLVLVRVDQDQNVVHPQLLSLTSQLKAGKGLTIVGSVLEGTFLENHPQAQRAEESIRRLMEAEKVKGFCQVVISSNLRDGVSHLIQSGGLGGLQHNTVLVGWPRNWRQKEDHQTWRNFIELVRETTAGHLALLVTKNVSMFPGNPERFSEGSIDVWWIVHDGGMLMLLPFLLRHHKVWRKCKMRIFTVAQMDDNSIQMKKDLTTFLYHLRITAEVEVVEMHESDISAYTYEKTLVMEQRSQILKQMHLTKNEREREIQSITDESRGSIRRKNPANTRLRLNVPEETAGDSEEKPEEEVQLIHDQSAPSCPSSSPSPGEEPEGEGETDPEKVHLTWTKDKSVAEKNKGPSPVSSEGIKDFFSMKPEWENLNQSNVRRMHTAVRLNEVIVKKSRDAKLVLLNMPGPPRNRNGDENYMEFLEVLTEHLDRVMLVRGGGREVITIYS
Rad51 HR inh: blocks human Rad51 in homologous recombination; Q06609; hRad51 DNA strand exchange, fluorescence dequenching; inhibition, % at 10 µM; 200,000 tested, 0.085% active; AID 1385;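 active = inhibition above 40% at the single screening dose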;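 note: 0% = DMSO control wells and 100% = blanks with heterologous ssDNA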
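System: human Rad51 nucleoprotein filaments preassembled on unlabelled ssDNA. Reagent: labelled 47-mer dsDNA for strand exchange. Schedule: 30-min compound preincubation and 15-min exchange, both room temperature. Measured by: FRET fluorescence dequenching, excitation 485 nm, emission 520 nm. Read-out: Fluorescence-based percent inhibition, control- and blank-normalised. Benchmarks: plate controls and plate blanks.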
Ins promoter up: MIN6 insulin promoter up-regulation. MIN6 insulin promoter-GFP reporter, high-content imaging; hits give high values. z-score at 5 µM. 190,000 tested, 0.3% active;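 active = z-score above 3 at 5 µM with at least 500 cells counted in the well; inconclusive = wells under 500 cells, flagged as cytotoxic or low count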
SKKanGAS inh: blocks kanamycin growth of S. pyogenes SKKanGAS strain. 300,000 tested, 1.3% active. AID 1662. BacTiter-Glo, 6 h. inhibition, % at 7.5 µM;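 active = mean replicate score, as percent of positive control median, at least 50; inconclusive = mean below 50 but one replicate at or above 50; inactive = mean and every replicate below 50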;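 note: strain carries kanamycin resistance gene driven by streptokinase promoter and grows in 40 µg/ml kanamycin; loss of luminescence reflects streptokinase promoter inhibition or plain growth inhibition; 0% = median of DMSO wells and 100% = positive control at its reference dose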
Autophagy mod: alters autophagy in cells; MEF GFP-LC3 puncta imaging; test concentration mostly 10 µM; 190,000 tested, 0.98% active; AID 463193; calls only at 10 µM (by protocol);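 active = percentage of spot-positive cells more than 3 SD above its plate mean, without a fluorescence outlier flag or 80% toxicity; inconclusive = no clear call, values can overlap the other calls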;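 note: spot-positive cell cutoff set from DMSO-treated cells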
WT yeast gro inh: growth inhibition of WT yeast, mitochondrial fusion screen; mitochondrial fusion phenotypic screen, WT strain; inhibition, % at 10 µM; 190,000 tested, 2.1% active; AID 1362; in the data active = inhibition above about 58%; tested in S. cerevisiae
* marks the source's active call; other numbers are inactive results; i = inactive; ? = inconclusive; nt = not tested or not shown; + = active, no number.

SMILES	KCC2 mod	Rad51 HR inh	Ins promoter up	SKKanGAS inh	Autophagy mod	WT yeast gro inh
Cc1ccc(C)c(OCC(=O)Nc2ccc(S(=O)(=O)Nc3onc(C)c3C)cc2)c1	nt	nt	nt	11	nt	nt
COc1cc([N+](=O)[O-])ccc1NC(=O)CSc1nnc(C)c(C)n1	-1.1	-11	0.09	1	i	6
COc1ccc(CCC(=O)Nc2cc(S(C)(=O)=O)ccc2Cl)cc1	-0.47	21	0.08	-4	i	5
CC(C)(C)c1ccccc1OCCOCCN1CCCCCC1	1.3	2	-1	-7	i	68*
O=C(CNC(=O)C1CCCCC1)NCc1ccco1	nt	nt	nt	-3	nt	nt
O=c1ccc(-c2n[nH]c(=S)n2-c2ccc(F)c(Cl)c2)n[nH]1	-0.093	10	-0.15	-11	i	-3
COC(=O)C1=C(Nc2ccc(C)cc2)C=C(C)C(C(=O)OC)C1c1ccc(OC)cc1 (centres undefined)	-0.64	2	nt	-1	+	70*
CCOC(=O)c1cnc2ccc(OC)cc2c1Nc1ccc2c(c1)OCCO2	-1.9	8	1.6	6	i	77*
O=C(O)CC(Cc1ccc(Cl)cc1)C(=O)Nc1ccc([N+](=O)[O-])cc1 (centres undefined)	-1.8	-6	0.18	-1	i	-47
Oc1c(C=Nc2cccc3cccnc23)sc2ccccc12	-0.041	-10	2.7	94*	+	19
Cc1nc(N2CCCCC2)c2c(-c3cccs3)csc2n1	0.032	4	nt	16	i	69*
O=C(COC(=O)c1cc(NS(=O)(=O)c2cccs2)ccc1O)Nc1ccccc1	0.5	4	nt	0	nt	nt
COc1c(Cl)cc(Cl)cc1/C=N/NC(=O)c1nnn(-c2nonc2N)c1CN1CCC(C)CC1	nt	nt	nt	25	nt	nt
Oc1c(Cl)cc(Cl)cc1C=Nc1cc(C(F)(F)F)ccc1N1CCc2ccccc2C1	-1.1	10	-1.1	87*	nt	nt
C=C(C)CSc1nnc(CCCCCNC(=O)OC(C)(C)C)o1	0.59	nt	-0.42	-2	nt	nt
O=S(=O)(NC1CCCCC1Oc1ccccc1)c1ccc(Cl)cc1 (centres undefined)	-0.021	0	0.33	-3	i	61*
CN(c1cccc(Cl)c1)S(=O)(=O)c1cccc(C(=O)NC2=NCCS2)c1	0.0012	0	3.5*	6	i	11
COc1cccc(CN(CC(=O)NCc2ccccc2)C(=O)c2csnn2)c1	nt	nt	nt	16	nt	nt
Cc1ccc(OCC(=O)NNC(=O)C(=O)NC(C)(C)C)cc1	13*	6	0.42	6	i	-2
CC(C)(C)OC(=O)[C@H](Cc1ccccc1)NC(=O)c1[nH]cnc1C(=O)Nc1ccc(Cl)cc1	-0.012	9	-0.08	91*	nt	nt
Cc1cc(C)cc(N2CCCn3c2nc2c3c(=O)[nH]c(=O)n2C)c1	nt	nt	nt	0	nt	nt
O=C(Nc1ccc(S(=O)(=O)NC2=NCCCCC2)cc1)C1COc2ccccc2O1 (centres undefined)	0.69	41*	-0.06	0	nt	nt
Cc1ccccc1NC1=C/C(=N\S(=O)(=O)c2ccc(C(=O)O)cc2)c2ccccc2C1=O	nt	nt	nt	95*	nt	nt
CCN1/C(=C/C=C/C=C/C=C/c2sc3ccccc3[n+]2CC)Sc2ccccc21	nt	nt	nt	23	nt	nt
O=c1c2c(-c3cccs3)csc2ncn1-c1ccc(Br)cc1	-0.86	-2	0.13	-5	i	25
SMILES	KCC2 mod	Rad51 HR inh	Ins promoter up	SKKanGAS inh	Autophagy mod	WT yeast gro inh
CC[C@H]1OC(=O)C[C@@H](O)[C@H](C)[C@@H](O[C@@H]2O[C@H](C)C[C@H](N(C)C)[C@H]2O)[C@@H](CC=O)C[C@@H](C)C(=O)C=C[C@]2(C)O[C@H]2[C@@H]1C	-0.0077	nt	1.5	111*	nt	nt
Cc1nc(N2CCC(C)CC2)c2c(C)c(C(=O)Nc3cccc(C(F)(F)F)c3)sc2n1	1.3	-45	-1.6	21	i	46
COc1ccc2ccccc2c1CNCCCN1CCOCC1	-1	-7	-0.83	nt	i	21
Cc1cccc(C(=O)NC(=S)NNC(=O)c2ccccc2Cl)c1	40*	3	-0.14	86*	i	33
CCCCN(C1CCS(=O)(=O)C1)S(=O)(=O)c1cc(C)ccc1C (centres undefined)	nt	nt	nt	-2	nt	nt
CCOC(=O)C1CCCN(S(=O)(=O)c2cnc(Cl)c(Br)c2)C1 (centres undefined)	nt	nt	nt	4	nt	nt
Cc1cc(/C=N/n2cnnc2)c(C)n1-c1ccccc1	0.0025	-16	0.22	-1	i	-15
CCc1ccc(S(=O)(=O)/N=C2\C=C(NS(=O)(=O)c3ccccc3)C(=O)c3ccccc32)cc1	nt	nt	nt	63*	nt	nt
CCOC(=O)c1c(C)[nH]c(C(=O)N/N=C\c2ccccc2O)c1C	-1.5	0	-3.4	15	i	-26
O=C(/C=C/c1ccccc1[N+](=O)[O-])c1ccccc1Br	-0.74	-139	0.35	3	i	69*
C=CCNC(=S)NNC(=O)c1ccc(=O)n(Cc2ccccc2)c1	0.91	9	nt	0	i	-10
CSc1nnc(C)c(/C=C/Nc2ccc(F)cc2)n1	-1.3	-27	nt	-6	i	21
FC(F)(F)c1cc(-c2ccccc2)nc(NCc2cccs2)n1	1	18	-0.9	24	i	70*
Cc1cc(C)c(C)c(N=Nc2nc3ccccc3n2C)c1C	0.024	-18	0.12	0	i	84*
FC(F)(F)c1cccc(NC(=S)NNC(=S)Nc2ccc(Cl)cc2)c1	-2.2	5	nt	115*	nt	nt
NC(=O)C[n+]1ccc(/C=N/O)cc1	0.48	9	0.22	4	+	-17
CCC(=O)N(Cc1cc2ccc(C)cc2[nH]c1=O)c1ccccc1OC	nt	nt	nt	-1	nt	nt
COC(=O)c1nc(Cl)c(Cl)c(N)c1Cl	0.038	0	0.25	-12	i	-14
C/C(=N\NC(=O)c1cc(Br)ccc1O)c1ccccn1	nt	nt	nt	97*	nt	nt
Cc1ncc(CO)c(/C=N/NC(=S)Nc2ccc(Cl)c(Cl)c2)c1O	-1.2	nt	-1.1	66*	i	28
CC(=O)NC(c1ccccc1)c1nc2ccccc2[nH]1 (centres undefined)	-0.17	2	0.55	0	i	-2
COC(=O)C1=C(C)N(CCc2c[nH]c3ccc(OC)cc23)C(=O)C1	0.41	-32	-0.18	2	i	-2
CCn1c(O)c(N=Nc2ccc3ccccc3n2)c2ccccc21	1.9	nt	0.49	6	nt	nt
Cc1ccc(Oc2cc([N+](=O)[O-])cc3c2C(=O)Nc2ccccc2O3)cc1	-0.22	nt	0.43	9	i	64*
CCOCCCNC(=S)N(CCO)Cc1cc2cc3c(cc2[nH]c1=O)OCCO3	nt	nt	nt	4	nt	nt
CCOc1ccc(C(c2c(NC(=O)c3ccccc3)sc(C)c2C)N2CCN(C)CC2)cc1 (centres undefined)	0.83	-3	-1.6	3	i	78*
Cc1cccc(N/N=C(\C=N\N)C(=O)c2ccc(Br)cc2)c1	1.5	17	-0.25	32	i	77*

Screens as filed in PubChem.
